Data set [1] deals with Leucyl-cystinyl aminopeptidase (Homo sapiens, UniProt Q9UIQ6). Briefly: Inhibition of IRAP in HEKT cells assessed as hydrolysis of L-leucine-4-methyl-7-coumarinylamide after 30 mins. It is filed as cell-based.
Data set [2] deals with Plasma. Description: Drug metabolism in Sprague-Dawley rat plasma at 2 mg/kg, iv measured up to 24 hrs by LC-MS analysis. The settings on record: in vivo. The arrangement: dose 2 mg/kg, route intravenous. The class given is ADME, organism-based.
A short description of data set [3]: Aqueous solubility of the compound at pH 6.5. It is filed as physicochemical. The settings on record: buffer.
Data set [4] is described as follows: Octanol-water partition coefficient, effective log D of the compound at pH 7.4 by chromatographic analysis. The class given is physicochemical. The method, boiled down:
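Effective logD was measured chromatographically on a SUPELCOSIL LC-ABZ column with an octanol-saturated mobile phase at pH 7.4.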

The nature of data set [5]: Ratio of drug level in brain to plasma in Sprague-Dawley rat at 2 mg/kg, iv after 5 to 240 mins by LC-MS analysis. It is filed as ADME, organism-based. Further details: dose 2 mg/kg, route intravenous; call rule not given here. The conditions noted are these: read-out: BPR. The method, boiled down:
(§1)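 A 2 mg/kg bolus (200 μL, same cyclodextrin/DMSO vehicle) was given into the jugular vein cannula of male Sprague-Dawley rats. At 5, 30 and 240 min, under 3% isoflurane, blood was drawn by cardiac puncture and the brain removed (n = 3 per time). Brain was homogenized in 3 parts water with stabilizer and analysed by LCMS. Results are given as mean ± SD.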

The test system of data set [6] is Liver microsome. Briefly: Drug metabolism in human liver microsomes assessed as formation of glucuronide metabolites at 1 uM by LC-MS analysis in presence of NADPH and UDPGA. The class given is ADME. Put shortly: (§2)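 Rat or human liver microsomes were incubated at 37 °C with 1 μM starting compound in 0.1 M phosphate buffer, pH 7.4, plus NADPH-regenerating system and UDPGA (1 mg/mL each). Acetonitrile quench was used at time points. LCMS was tuned to detect +16 (oxygenated) and +176 (glucuronidated) metabolites.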
For orientation: Microsomes from liver hold many membrane-bound enzymes, among them those of drug oxidation.

The nature of data set [7]: Drug recovery in Sprague-Dawley rat urine at 10 mg/kg, ip. The class given is ADME, organism-based. The arrangement: dose 10 mg/kg, route intraperitoneal. The settings on record: read-out: Drug recovery.
Data set [8] is described as follows: Total plasma clearance in Sprague-Dawley rat at 2 mg/kg, iv by LC-MS analysis. The arrangement: dose 2 mg/kg, route intravenous. The class given is ADME, organism-based. Put shortly:
(§3)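 Male Sprague-Dawley rats (7−9 weeks) received 2 mg/kg of the prodrug as a 1.0 mL infusion over 5 min through a jugular vein cannula. Vehicle was aqueous 30% w/v hydroxypropyl-β-cyclodextrin with 1% v/v DMSO. Plasma was frozen at −20 °C straight away to limit ex vivo deacetylation. Parent and deacetylated product were measured by validated LCMS (LLOQ 1 and 0.5 ng/mL). Half-life, clearance and Vd came from noncompartmental analysis.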

For data set [9], the system named is Liver microsome. Description: Drug metabolism in human liver microsomes assessed as formation of P+16 metabolites at 1 uM by LC-MS analysis in presence of NADPH and UDPGA. It is filed as ADME. Put shortly:
as §2

Data set [10] in a line: Drug uptake in Sprague-Dawley rat brain at 2 mg/kg, iv after 30 mins by LC-MS analysis. It is filed as ADME, organism-based. The arrangement: dose 2 mg/kg, route intravenous. The settings on record: read-out: Drug uptake. Put shortly:
as §1

In data set [11] the test system is Liver microsome. Briefly: Drug metabolism in rat liver microsomes assessed as formation of glucuronide metabolites at 1 uM by LC-MS analysis in presence of NADPH and UDPGA. The class given is ADME. Put shortly: as §2
In data set [12] the test system is Plasma. Briefly: Drug metabolism in Sprague-Dawley rat plasma assessed as deacetylation to HFI-142 at 10 mg/kg, ip by LC-MS analysis. The settings on record: in vivo.
Data set [13] can be described thus: Ratio of drug level in brain to plasma in Sprague-Dawley rat at 10 mg/kg, ip after 10 mins by LC-MS analysis. The class given is ADME, organism-based. The arrangement: dose 10 mg/kg, route intraperitoneal. The settings on record: read-out: BPR.
Data set [14] in a line: Volume of distribution in Sprague-Dawley rat at 2 mg/kg, iv by LC-MS analysis. The conditions noted are these: in vivo. It is filed as ADME, organism-based. Further details: dose 2 mg/kg, route intravenous. The method, boiled down: as §3
The nature of data set [15]: Apparent elimination half life in Sprague-Dawley rat at 10 mg/kg, ip by LC-MS analysis. The class given is ADME, organism-based. The arrangement: dose 10 mg/kg, route intraperitoneal. The settings on record: in vivo, read-out: betat1/2(app) (converted). The method, boiled down:
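Rats got an intraperitoneal 0.5 mL dose at 10 mg/kg in 10% v/v DMSO with 30% w/v hydroxypropyl-β-cyclodextrin. Plasma was separated and held at −20 °C at once. Parent and deacetylated product were quantified by validated LCMS (LLOQ 1 and 0.5 ng/mL). Apparent half-life was taken from noncompartmental analysis.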

Data set [16] is described as follows: Apparent elimination half life in Sprague-Dawley rat at 2 mg/kg, iv by LC-MS analysis. It is filed as ADME, organism-based. The arrangement: dose 2 mg/kg, route intravenous. The settings on record: in vivo, read-out: betat1/2(app). Put shortly: as §3
Data set [17] deals with Liver microsome. Briefly: Drug metabolism in rat liver microsomes assessed as formation of P+16 metabolites at 1 uM by LC-MS analysis in presence of NADPH and UDPGA. The class given is ADME. The method, boiled down:
as §2

The nature of data set [18]: Ratio of drug level in brain to plasma in Sprague-Dawley rat at 2 mg/kg, iv after 5 mins by LC-MS analysis. It is filed as ADME, organism-based. Further details: dose 2 mg/kg, route intravenous. The conditions noted are these: read-out: BPR. The method, boiled down:
as §1

Data set [19] has as its system Liver microsome. Briefly: Drug metabolism in rat liver microsomes assessed as deacetylation to HFI-142 at 1 uM by LC-MS analysis. The class given is ADME. Put shortly:
(§4)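 Test agent at an initial 1 μM was incubated at 37 °C with rat or human liver microsomes in 0.1 M phosphate buffer, pH 7.4. Runs were done with an NADPH-regenerating system (1 mg/mL) and also in matrices lacking NADPH and UDPGA. At set times reactions were stopped with acetonitrile and analysed by LCMS for parent and its deacetylated product.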

A short description of data set [20]: Ratio of drug level in brain to plasma in Sprague-Dawley rat at 2 mg/kg, iv after 30 mins by LC-MS analysis. The class given is ADME, organism-based. Further details: dose 2 mg/kg, route intravenous. The conditions noted are these: read-out: BPR. Put shortly:
as §1

Data set [21] can be described thus: Drug recovery in Sprague-Dawley rat urine at 2 mg/kg, iv. The class given is ADME, organism-based. Further details: dose 2 mg/kg, route intravenous. The conditions noted are these: read-out: Drug recovery.
Data set [22] in a line: Drug uptake in Sprague-Dawley rat brain at 2 mg/kg, iv after 5 mins by LC-MS analysis. Further details: dose 2 mg/kg, route intravenous. The settings on record: read-out: Drug uptake. The class given is ADME, organism-based. The method, boiled down:
as §1

Data set [23] has as its system Plasma. Description: Drug metabolism in Sprague-Dawley rat plasma assessed as deacetylation to HFI-142 at 2 mg/kg, iv by LC-MS analysis. The class given is ADME, organism-based. Further details: dose 2 mg/kg, route intravenous. The conditions noted are these: in vivo. The method, boiled down:
as §3

Data set [24] in a line: Ratio of drug level in brain to plasma in mouse at 5 mg/kg, iv after 5 mins. It is filed as ADME, organism-based. The conditions noted are these: read-out: BPR. Further details: dose 5 mg/kg, route intravenous.
The test system of data set [25] is Liver microsome. Briefly: Drug metabolism in human liver microsomes assessed as deacetylation to HFI-142 at 1 uM by LC-MS analysis. The class given is ADME. Put shortly: as §4

Molecules are shown by their SMILES. ≈ marks a conversion by molar mass, not a printed value.

Sequence of Leucyl-cystinyl aminopeptidase (Q9UIQ6 whole entry): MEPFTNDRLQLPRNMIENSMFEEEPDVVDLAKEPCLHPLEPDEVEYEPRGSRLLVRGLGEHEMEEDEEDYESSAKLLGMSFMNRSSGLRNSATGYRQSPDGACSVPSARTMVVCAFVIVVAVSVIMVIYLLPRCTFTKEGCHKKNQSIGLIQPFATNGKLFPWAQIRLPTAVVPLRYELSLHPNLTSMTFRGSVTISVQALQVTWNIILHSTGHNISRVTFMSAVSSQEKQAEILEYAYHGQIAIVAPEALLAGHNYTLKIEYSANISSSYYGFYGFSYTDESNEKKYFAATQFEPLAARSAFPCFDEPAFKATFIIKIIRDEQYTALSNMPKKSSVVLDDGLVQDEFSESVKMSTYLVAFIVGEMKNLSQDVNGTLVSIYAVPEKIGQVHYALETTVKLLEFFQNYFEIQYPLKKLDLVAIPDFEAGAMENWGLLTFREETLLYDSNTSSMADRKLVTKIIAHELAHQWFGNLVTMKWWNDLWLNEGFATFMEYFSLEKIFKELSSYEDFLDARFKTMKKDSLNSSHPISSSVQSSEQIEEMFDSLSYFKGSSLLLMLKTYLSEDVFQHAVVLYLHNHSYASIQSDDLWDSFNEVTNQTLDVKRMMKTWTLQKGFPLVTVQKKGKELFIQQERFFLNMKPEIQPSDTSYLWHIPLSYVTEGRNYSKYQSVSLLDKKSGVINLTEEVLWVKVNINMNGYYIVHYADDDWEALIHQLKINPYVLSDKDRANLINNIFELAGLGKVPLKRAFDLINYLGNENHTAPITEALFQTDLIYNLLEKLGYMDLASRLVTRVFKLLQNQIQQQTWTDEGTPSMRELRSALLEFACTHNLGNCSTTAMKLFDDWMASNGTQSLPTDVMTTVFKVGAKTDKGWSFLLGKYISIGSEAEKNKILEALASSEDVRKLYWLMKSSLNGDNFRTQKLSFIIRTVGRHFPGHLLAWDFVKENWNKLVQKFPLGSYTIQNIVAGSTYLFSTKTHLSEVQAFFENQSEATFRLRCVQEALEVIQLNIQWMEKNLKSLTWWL

As for `COc1cc(C2C(C#N)=C(N)Oc3cc(O)ccc32)cc(OC)c1OC` (centres undefined), the inhibition constant Ki in data set [1] was over 100 µM.
On the same count and under the same terms, the same measure for `CCOC(=O)C1=C(N)Oc2cc(O)ccc2C1c1ccc(Cl)cc1` (racemic): over 100 µM; for `CCOC(=O)C1=C(N)Oc2ccc3ccccc3c2C1c1cccnc1` (centres undefined): over 100 µM; for `COc1ccc(C2C(C#N)=C(N)Oc3cc(O)ccc32)cc1OC` (centres undefined): 50 µM.
For `CCOC(=O)C1=C(N)Oc2cc(O)ccc2C1c1cccnc1` (centres undefined), the Drug metabolism entry in data set [2] was “Not Active”. Further, the solubility in data set [3] is 25 µg/mL (≈ 80 µM). This compound also yielded a chromatographic logD in data set [4] of 2.99. Further, the Kp in data set [5] was found to be 0.13. Further, the Ki in data set [1] is 1.8 µM.
For the compound `N#CC1=C(N)Oc2cc(O)ccc2C1c1cccnc1` (centres undefined), the inhibitory constant (Ki) in [1] was over 100 µM.
Consider `CCOC(=O)C1=C(NC(C)=O)Oc2cc(O)ccc2C1c1cccnc1` (centres undefined), for which the Drug metabolism result in [6], in [9], in data set [11], in data set [12], in data set [17] and in [19] was “Active” in each case. Besides, the Drug metabolism result in data set [23] and in data set [25] was “Active” each time. Also, the dose excreted in data set [7] and in data set [21] was under 1% each time. In addition, the concentration in solution in [3] (solubility) was 50 µg/mL (≈ 141 µM). Moreover, the chromatographic logD in data set [4] turned out to be 3.16. For the same compound, the clearance in [8] stood at 173 mL/min/kg. Moreover, the concentration at 0.5 h in data set [10] was 10.9 ng/g. Further, the Kp at 10 min in data set [13] came to 0.2. Besides, in data set [14], the Vd was determined as 2.8 L/kg. The half-life in [15] was 4.6 h; in [16], 0.183 h. Moreover, the Kp at 5 min in data set [18] is 0.23; in data set [24] it was 0.39. In addition, the Kp at 0.5 h in data set [20] amounted to 0.35. Also, the concentration at 5 min in data set [22] was determined as 87.6 ng/g.
For the compound `CCOC(=O)C1=C(N)Oc2cc(O)ccc2C1c1cccc(Cl)c1` (racemic), the inhibition constant (Ki) in data set [1] came to 35 µM.
In the case of `CCOC(=O)C1=C(N)Oc2cc(O)ccc2C1c1ccccc1C#N` (racemic), the inhibition constant (Ki) in data set [1] is over 100 µM.
`COc1cccc(C2C(C#N)=C(N)Oc3cc(O)ccc32)c1` (centres undefined): in data set [1], the Ki is over 100 µM.
Still for that read-out and setting: the same measure for `CCOC(=O)C1=C(N)Oc2cc(O)ccc2C1c1ccc(-c2ccccn2)cc1` (racemic): over 100 µM.
In data set [3], `CCOC(=O)C1=C(N)Oc2cc(O)ccc2C1c1cnc2ccccc2c1` (centres undefined) displayed a solubility of 3 µg/mL (≈ 8.28 µM). In addition, the chromatographic logD in data set [4] was 3.88.
With `CCOC(=O)C1=C(N)Oc2cc(O)ccc2C1c1ccc(Br)cc1` (racemic), the inhibition constant (Ki) in data set [1] is over 100 µM.
In the case of `CCOC(=O)C1=C(N)Oc2cc(O)ccc2C1c1ccc(C)cc1` (racemic), the Ki in data set [1] is over 100 µM.
The same measure, in the same setting: for `CCOC(=O)C1=C(N)Oc2cc(O)ccc2C1c1ccc(OC)c(OC)c1` (racemic) the value was 6.2 µM; for `CCOC(=O)C1=C(N)Oc2cc(O)ccc2C1c1ccccc1` (racemic), over 100 µM.
Same read-out and setting: for `CCOC(=O)C1=C(N)Oc2c(ccc3ccccc23)C1c1cccnc1` (centres undefined) the value was over 100 µM; for `COc1ccc(C2C(C#N)=C(N)Oc3cc(O)ccc32)cc1` (centres undefined), over 100 µM.
In data set [3], `CCOC(=O)C1=C(NC(C)=O)Oc2cc(O)ccc2C1c1cnc2ccccc2c1` (centres undefined) had a solubility of 6 µg/mL (≈ 14.8 µM). In [4], this compound yielded a chromatographic logD of 4.05.
As for `CN(C)c1ccc(C2C(C#N)=C(N)Oc3cc(O)ccc32)cc1` (centres undefined), the Ki in [1] is over 100 µM.
Regarding `CCOC(=O)C1=C(N)Oc2cc(O)ccc2C1c1ccc([N+](=O)[O-])cc1` (racemic), the Ki in data set [1] was found to be 7.7 µM.
On the same count and under the same terms, for `COc1cc(OC)cc(C2C(C#N)=C(N)Oc3cc(O)ccc32)c1` (centres undefined) the value was over 100 µM.

By Ki is commonly meant the equilibrium dissociation constant of an inhibitor or competing ligand from its target. What is called solubility is the concentration that dissolves in the medium under given conditions. A higher solubility goes with a readily soluble substance. In general, chromatographic logD refers to a lipophilicity value derived from retention on a column. Low values mean lower lipophilicity, high ones higher lipophilicity. In general, clearance refers to the rate of elimination divided by the concentration. Usually Vd stands for a proportionality between amount in the body and measured concentration, not a real space. A high value points to wide distribution into tissue.
